Source: publication PMC3567257 (Biochemistry, 2012)
Where a chain is given by its changes, count along the chain named. Structures can show the parent of a compound that is named as a salt. Where two headings read alike, the source gives them in different places. Values belong to the compound of their own block, whether it stands above or below them.

Assays:
JARID1A PHD3 [1] = biological target: T1, JARID1A PHD3 (Homo sapiens, UniProt P29375); test: HaloTag assay for histone peptide binding; settings: for effect on JARID1A PHD3 binding to H3K4me3 peptide in HaloTag assay: compound 0–200 μM
T1 sequence (P29375 1601-1660): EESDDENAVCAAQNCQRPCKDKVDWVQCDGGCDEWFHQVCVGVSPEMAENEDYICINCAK
In short: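 (HQ)5-HaloTag-JARID1A PHD3 (40 μM as added) is captured on HaloTag-ligand plates for 2 h with shaking, then washed with HBST. […] Detection uses streptavidin-HRP (1:2,000, 20 min), six washes and chemiluminescence. Diluent is StabilCoat with 0.5 mM TCEP, at ambient temperature. IC50 is fitted from relative binding versus log[inhibitor].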

GST-JARID1A PHD3 = biological target: T2, GST-JARID1A PHD3 (Homo sapiens, UniProt P29375); test: Fluorescence polarization binding assay; settings: for loss of polarization (loss of peptide binding): up to 200 μM
T2 sequence (P29375 1601-1660): T1 sequence (P29375 1601-1660)

AIRE PHD1 [2] = biological target: T3, AIRE PHD1 (Homo sapiens, UniProt O43918); test: HaloTag assay counterscreen; assay type: binding; settings: 0, 50, 100, 200 μM
T3 sequence (O43918 293-354): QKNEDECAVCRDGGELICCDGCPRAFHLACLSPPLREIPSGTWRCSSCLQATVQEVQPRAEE

BHC80 PHD [3] = biological target: T4, BHC80 PHD (Homo sapiens, UniProt Q96BD5); test: HaloTag assay counterscreen; assay type: binding; settings: 0, 50, 100, 200 μM
T4 sequence (Q96BD5 486-543): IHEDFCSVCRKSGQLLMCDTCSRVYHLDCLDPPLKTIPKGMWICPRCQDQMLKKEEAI

RAG2 PHD [4] = biological target: T5, RAG2 PHD (Mus musculus, UniProt P21784); test: HaloTag assay counterscreen; assay type: binding; settings: 0, 50, 100, 200 μM
T5 sequence (P21784 414-487): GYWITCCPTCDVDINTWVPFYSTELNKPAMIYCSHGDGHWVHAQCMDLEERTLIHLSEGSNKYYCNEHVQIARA

JMJD2A DTD [5] = biological target: T6, JMJD2A DTD (Homo sapiens, UniProt O75164); test: HaloTag assay counterscreen; assay type: binding; settings: 0, 50, 100, 200 μM
T6 sequence (O75164 895-1011): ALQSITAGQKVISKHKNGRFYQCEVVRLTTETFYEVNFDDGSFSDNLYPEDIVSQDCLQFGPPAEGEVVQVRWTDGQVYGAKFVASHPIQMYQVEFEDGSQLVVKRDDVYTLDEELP

JARID1A PHD3 [6] = biological target: T1, JARID1A PHD3; test: Zinc ejection study; assay type: biochemical; settings: for zinc release from JARID1A PHD3 (PAR assay): increasing concentrations
In short: (§1)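 His6-JARID1A PHD3 or (HQ)5-HaloTag reader-domain fusion at 5 μM was treated with increasing test compound concentrations in 10 mM PAR, 30 mM HEPES, 150 mM NaCl, pH 7.4, 5% v/v DMSO. Triplicates were shaken 10 min. A boiled DMSO-only sample served as the destabilization-induced zinc release reference. Zinc release was read as absorbance at 500 nm, with DMSO-only values subtracted.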

JARID1A PHD3 [7] = biological target: T1, JARID1A PHD3; test: Affinity pull down with TMR-labeled HaloTag-JARID1A PHD3; assay type: binding; settings: for inhibition of JARID1A PHD3 in affinity pull down: compound 0–500 μM
In short: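 Streptavidin-agarose beads are loaded with biotinylated histone peptide (about 300 pmol per 6.6 μL bed volume) in 1% BSA-HBST for 30 min. HaloTag-JARID1A PHD3 is prelabeled with TMR ligand (10 μM each, 15 min, dark) and used at 100 nM final with beads. Compound is 0–500 μM at 5% DMSO, 45 min ambient, dark. After three HBST washes, beads are boiled in SDS buffer, run on 12% SDS-PAGE and scanned for TAMRA fluorescence.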

JARID1A PHD3 D1629A = biological target: T7, JARID1A PHD3 D1629A (Homo sapiens, UniProt P29375, D1629A); assay type: binding; settings: D1629 mutation, independent of substitution
T7 sequence (P29375 1601-1660 D1629A): T1 sequence (P29375 1601-1660) with D29A

JARID1A PHD3 D1629N = biological target: T8, JARID1A PHD3 D1629N (Homo sapiens, UniProt P29375, D1629N); assay type: binding; settings: D1629 mutation, independent of substitution
T8 sequence (P29375 1601-1660 D1629N): T1 sequence (P29375 1601-1660) with D29N

[8] = biological target: T9, wild-type (WT) JARID1A PHD3 (Homo sapiens, UniProt P29375); test: Dose ratio; assay type: binding; settings: di-N-desethylamiodarone 0, 20, 40, 80 μM; tegaserod maleate 0, 80, 160, 320 μM
T9 sequence (P29375 1601-1660): T1 sequence (P29375 1601-1660)

[9] = test system: JARID1A PHD3 D1624 mutants; test: Dose ratio; assay type: binding; settings: di-N-desethylamiodarone 0, 20, 40, 80 μM; tegaserod maleate 0, 80, 160, 320 μM
In short: (§2)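 Fluorescence polarization Schild analysis. Increasing GST-JARID1A PHD3 (wild type or mutant) is titrated against a fixed inhibitor concentration plus 3 nM H3(1–14)K4me3K14fluo probe. The EC50 is determined at each inhibitor level. The dose ratio is the fold change in EC50 with inhibitor relative to EC50 without inhibitor.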

[10] = test system: JARID1A PHD3 D1629 mutants; test: Dose ratio; assay type: binding; settings: di-N-desethylamiodarone 0, 20, 40, 80 μM; tegaserod maleate 0, 80, 160, 320 μM
In short: as §2

JMJD2A DTD [11] = biological target: T6, JMJD2A DTD; test: Fluorescence polarization counterscreen; assay type: binding
In short: (§3)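 Test compound titrated into GST-reader fusion at its 90% fraction-bound concentration plus 3 nM fluorescein-labeled H3(1–14) probe. Protein: AIRE PHD1 4 μM and BHC80 PHD 60 μM (K4-unmodified probe); JMJD2A DTD 4 μM and RAG2 PHD 25 μM (K4me3 probe). Buffer was 30 mM HEPES, 150 mM NaCl, pH 7.4, 0.01% Triton X-100. Triplicates read by polarization. IC50 fitted from fraction bound versus log[inhibitor].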

RAG2 PHD [12] = biological target: T5, RAG2 PHD; test: Fluorescence polarization counterscreen; assay type: binding; settings: NM: Not measurable within solubility limit of compound
In short: as §3

AIRE PHD1 [13] = biological target: T3, AIRE PHD1; test: Fluorescence polarization counterscreen; assay type: binding; settings: H3K4-unmodified probe; NM: Not measurable within solubility limit of compound
In short: as §3

BHC80 PHD [14] = biological target: T4, BHC80 PHD; test: Fluorescence polarization counterscreen; assay type: binding; settings: H3K4-unmodified probe; NM: Not measurable within solubility limit of compound
In short: as §3

AIRE PHD1 [15] = biological target: T3, AIRE PHD1; test: Zinc ejection study; assay type: biochemical; settings: compared with JARID1A PHD3
In short: as §1

BHC80 PHD [16] = biological target: T4, BHC80 PHD; test: Zinc ejection study; assay type: biochemical; settings: compared with JARID1A PHD3
In short: as §1

[17] = biological target: T10, JMJD2A double tudor domain (Homo sapiens, UniProt O75164); test: Zinc ejection study; assay type: biochemical
T10 sequence (O75164 895-1011): T6 sequence (O75164 895-1011)
In short: as §1

effect on JARID1A PHD3 binding to H3K4me3 peptide in HaloTag assay (JARID1A PHD3 [1]): significantly reduced signal | loss of peptide binding, AIRE PHD1, HaloTag assay (AIRE PHD1 [2]): Modest reductions in binding | loss of peptide binding, BHC80 PHD, HaloTag assay (BHC80 PHD [3]): Modest reductions in binding | loss of peptide binding, RAG2 PHD, HaloTag assay (RAG2 PHD [4]): Modest reductions in binding | loss of peptide binding, JMJD2A DTD, HaloTag assay (JMJD2A DTD [5]): Modest reductions in binding | inhibition of JARID1A PHD3 in affinity pull down (JARID1A PHD3 [7]): inhibited JARID1A PHD3 | IC50 (GST-JARID1A PHD3): 74 ± 16 µM | IC50 (JMJD2A DTD [11]): 95 ± 9.8 µM | IC50 towards RAG2 PHD, fluorescence polarization assay (RAG2 PHD [12]): exceeded the solubility limits | IC50 towards AIRE PHD1, fluorescence polarization assay (AIRE PHD1 [13]): exceeded the solubility limits | IC50 towards BHC80 PHD, fluorescence polarization assay (BHC80 PHD [14]): exceeded the solubility limits | zinc release from JARID1A PHD3 (PAR assay) (JARID1A PHD3 [6]): not causing zinc release | shift of EC50 / dose ratio with increasing fixed inhibitor [8]: increase in EC50 values | shift of EC50 / dose ratio with increasing fixed inhibitor [10]: dose ratios that remained near one
Compound: [H]/N=C(/NCCCCC)N/N=C/c1c[nH]c2ccc(OC)cc12 [tegaserod, Tegaserod maleate]
shift of EC50 / dose ratio with increasing fixed inhibitor [9]: dose ratios were less pronounced than for WT JARID1A PHD3

effect on JARID1A PHD3 binding to H3K4me3 peptide in HaloTag assay (JARID1A PHD3 [1]): inhibited JARID1A PHD3
Compound: CCCCc1oc2ccc(NS(C)(=O)=O)cc2c1C(=O)c1ccc(OCCCN(CCCC)CCCC)cc1 [dronedarone]

inhibition of JARID1A PHD3 by peptide competition in HaloTag assay (JARID1A PHD3 [1]; 25 μM peptide): did not significantly inhibit
Compound: unmethylated H3 peptide: histone H3 peptide unmodified at lysine 4 (ARTKQTARKSTEW; E(PEG-biotin) at position 12)

effect on JARID1A PHD3 binding to H3K4me3 peptide in HaloTag assay (JARID1A PHD3 [1]): significantly reduced signal | inhibition of JARID1A PHD3 in affinity pull down (JARID1A PHD3 [7]): inhibited JARID1A PHD3 | EC50 (JARID1A PHD3 [6]): 10 µM | susceptibility to zinc ejection, AIRE PHD1 (AIRE PHD1 [15]): similarly susceptible | susceptibility to zinc ejection, BHC80 PHD (BHC80 PHD [16]): similarly susceptible | zinc release from JMJD2A double tudor domain [17]: No zinc release was observed
Compound: CCN(CC)C(=S)SSC(=S)N(CC)CC [disulfiram, tetraethylthiuram disulfide]
loss of peptide binding, AIRE PHD1, HaloTag assay (AIRE PHD1 [2]): Significant (by p-value) loss of peptide binding | loss of peptide binding, BHC80 PHD, HaloTag assay (BHC80 PHD [3]): Significant (by p-value) loss of peptide binding | loss of peptide binding, RAG2 PHD, HaloTag assay (RAG2 PHD [4]): Significant (by p-value) loss of peptide binding | loss of polarization (loss of peptide binding) (GST-JARID1A PHD3): did not cause a significant loss in polarization

EC50 (JARID1A PHD3 [6]; read-out: concentration for half-maximal zinc loss (PAR assay), 5 μM His6-JARID1A PHD3): 33 µM
Compound: CSS(C)(=O)=O [MMTS, methyl methanethiosulfonate]

The remaining lines, values behind:

Compound: O=C(O)/C=C\C(=O)O [maleate]
effect on JARID1A PHD3 binding to H3K4me3 peptide in HaloTag assay (JARID1A PHD3 [1]): not maleate

Compound: c1ccc2c(c1)Nc1ccccc1S2 [phenothiazine]
effect on JARID1A PHD3 binding to H3K4me3 peptide in HaloTag assay (JARID1A PHD3 [1]): significantly reduced signal | loss of polarization (loss of peptide binding) (GST-JARID1A PHD3): did not cause a significant loss in polarization

Compound: CCCCc1oc2ccccc2c1C(=O)c1cc(I)c(OCCNCC)c(I)c1 [Desethylamiodarone, desethylamiodarone]
inhibition of JARID1A PHD3 in fluorescence polarization assay (GST-JARID1A PHD3; within the concentration range tested): Neither dimethyl-AMI analog nor desethyl-AMI significantly inhibited

Compound: CCc1oc2ccccc2c1C(=O)c1cc(Br)c(O)c(Br)c1 [benzbromarone]
effect on JARID1A PHD3 binding to H3K4me3 peptide in HaloTag assay (JARID1A PHD3 [1]): but not benzbromarone, inhibited JARID1A PHD3

Compound: CCCCc1oc2ccccc2c1C(=O)c1cc(I)c(OCCN(CC)CC)c(I)c1 [Amiodarone, amiodarone HCl]
effect on JARID1A PHD3 binding to H3K4me3 peptide in HaloTag assay (JARID1A PHD3 [1]): significantly reduced signal | loss of peptide binding, AIRE PHD1, HaloTag assay (AIRE PHD1 [2]): but not AIRE PHD1 or BHC80 PHD | loss of peptide binding, BHC80 PHD, HaloTag assay (BHC80 PHD [3]): but not AIRE PHD1 or BHC80 PHD | loss of peptide binding, RAG2 PHD, HaloTag assay (RAG2 PHD [4]): significantly affected | loss of peptide binding, JMJD2A DTD, HaloTag assay (JMJD2A DTD [5]): significantly affected | loss of polarization (loss of peptide binding) (GST-JARID1A PHD3): did not cause a significant loss in polarization | zinc release from JARID1A PHD3 (PAR assay) (JARID1A PHD3 [6]): not causing zinc release

Compound: H3K4me3 peptide: histone H3 peptide trimethylated at lysine 4; unlabeled competitor or fluorescein-labeled H3(1–14) probe
IC50 (JARID1A PHD3 [7]; read-out: experimental IC50, peptide competition in affinity pull down): 13.6 ± 4.5 µM | defect in affinity relative to wild-type (JARID1A PHD3 D1629A): greater than 10 fold | defect in affinity relative to wild-type (JARID1A PHD3 D1629N): greater than 10 fold

Compound: CCCCc1oc2ccccc2c1C(=O)c1cc(I)c(OCCN)c(I)c1 [Di-N-desethylamiodarone, di-N-desethylamiodarone]
shift of EC50 / dose ratio with increasing fixed inhibitor [8]: increase in EC50 values | shift of EC50 / dose ratio with increasing fixed inhibitor [9]: dose ratios were less pronounced than for WT JARID1A PHD3 | shift of EC50 / dose ratio with increasing fixed inhibitor [10]: dose ratios that remained near one
